Calls of active or inactive are those of the source. The rule behind the calls is not given here.
Assays:
[1] = Half life in mouse at 1 mg/kg, iv and 2 mg/kg, po; type: ADME, organism-based; conditions: in vivo
[2] = Blood clearance in mouse at 1 mg/kg, iv and 2 mg/kg, po; type: ADME, organism-based
Mus musculus [3] = test: In vivo occupancy of human GCGR transfected in mouse at 10 mg/kg after 3 hrs; type: functional
Outline: (§1)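 In vivo receptor occupancy measured in hGCGR transgenic mice after oral dosing, at 1 h post-dose (30 and 10 mpk) and in a separate experiment at 1, 3 and 8 h after 10 mpk.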

Canis familiaris [4] = test: Cardiotoxicity in dog assessed as effect on cardiovascular parameters at 1 to 10 mg/kg, iv after 30 mins; type: toxicity, organism-based, Canis lupus familiaris, Heart; set-up: dose 1-10 mg/kg, route intravenous; conditions: in vivo, 0.5 h
Mus musculus [5] = test: Antihyperglycemic activity in streptozotocin-induced diabetes mouse model assessed as decrease in blood glucose AUC level at 30 mg/kg, po after 4 weeks; type: functional; conditions: 672 h
Outline: (§2)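 Diabetic model: hGCGR transgenic mice on high-fat diet for eight weeks, streptozotocin-treated during the last four weeks; single oral dose, blood glucose AUC over 2–6 h measured.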

[6] = Plasma concentration in rhesus monkey at 0.3 mg/kg, po after 4 hrs; type: ADME, organism-based, Macaca mulatta; set-up: dose 0.3 mg/kg, route oral
Outline: (§3)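 Overnight-fasted rhesus monkeys received the oral dose 4 h before the glucagon challenge (15 µg/kg im, time zero). Plasma drug level was sampled at the time of the challenge (t = 0, n = 4). Plasma glucose was then followed every 10 min and expressed as the change from time zero.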

[7] = Cmax in rat at 2 mg/kg, po; type: ADME, organism-based; set-up: dose 2 mg/kg, route oral; conditions: in vivo
[8] = Plasma concentration in rhesus monkey at 1 mg/kg, po after 4 hrs; type: ADME, organism-based, Macaca mulatta; set-up: dose 1 mg/kg, route oral; outline: as §3
Mus musculus [9] = test: Antidiabetic activity in transgenic mouse expressing human GCGR assessed as inhibition of glucagon-induced blood glucose excursion at 30 mg/kg, po administered 60 mins before glucagon challenge measured after 48 mins; type: functional, organism-based; set-up: dose 30 mg/kg
Outline: (§4)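 hGCGR transgenic mice (only functional receptor is human GCGR), 9 per group, given compound orally, then glucagon 15 µg/kg IP 60 min later (one arm dosed 30 mpk three hours before challenge); blood glucose monitored at 12, 24, 36 and 48 min after glucagon.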

Glucagon receptor [10] = biological target: Glucagon receptor (Mus musculus, UniProt Q61606); test: Antagonist activity at mouse GCGR assessed as inhibition of glucagon-induced cAMP accumulation; type: functional
Glucagon receptor (Mus musculus, UniProt Q61606), sequence (Q61606 whole entry): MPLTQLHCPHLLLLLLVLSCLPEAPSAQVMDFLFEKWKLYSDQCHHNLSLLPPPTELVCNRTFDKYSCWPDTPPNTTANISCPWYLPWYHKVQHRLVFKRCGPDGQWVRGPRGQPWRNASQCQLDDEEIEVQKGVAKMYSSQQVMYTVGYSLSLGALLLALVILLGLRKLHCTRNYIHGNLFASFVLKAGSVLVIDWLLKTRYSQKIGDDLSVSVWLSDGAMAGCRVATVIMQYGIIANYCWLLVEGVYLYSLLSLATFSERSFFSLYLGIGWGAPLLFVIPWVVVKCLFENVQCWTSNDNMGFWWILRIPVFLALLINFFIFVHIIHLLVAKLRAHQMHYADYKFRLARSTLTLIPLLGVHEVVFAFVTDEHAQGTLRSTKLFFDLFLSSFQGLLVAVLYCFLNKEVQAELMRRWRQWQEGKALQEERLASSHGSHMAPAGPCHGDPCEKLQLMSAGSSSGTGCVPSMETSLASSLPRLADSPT

[11] = Plasma clearance in rat at 1 mg/kg, iv and 2 mg/kg, po; type: ADME, organism-based
Mus musculus [12] = test: Dose normalized AUC in mouse at 2 mg/kg, po; type: ADME, organism-based; set-up: dose 2 mg/kg, route oral; conditions: in vivo
Glucagon receptor [13] = biological target: T1, Glucagon receptor (Homo sapiens, UniProt P47871); test: Antagonist activity at human GCGR expressed in CHO cells assessed as inhibition of glucagon-induced cAMP accumulation; type: functional, cell-based
T1 sequence (P47871 whole entry): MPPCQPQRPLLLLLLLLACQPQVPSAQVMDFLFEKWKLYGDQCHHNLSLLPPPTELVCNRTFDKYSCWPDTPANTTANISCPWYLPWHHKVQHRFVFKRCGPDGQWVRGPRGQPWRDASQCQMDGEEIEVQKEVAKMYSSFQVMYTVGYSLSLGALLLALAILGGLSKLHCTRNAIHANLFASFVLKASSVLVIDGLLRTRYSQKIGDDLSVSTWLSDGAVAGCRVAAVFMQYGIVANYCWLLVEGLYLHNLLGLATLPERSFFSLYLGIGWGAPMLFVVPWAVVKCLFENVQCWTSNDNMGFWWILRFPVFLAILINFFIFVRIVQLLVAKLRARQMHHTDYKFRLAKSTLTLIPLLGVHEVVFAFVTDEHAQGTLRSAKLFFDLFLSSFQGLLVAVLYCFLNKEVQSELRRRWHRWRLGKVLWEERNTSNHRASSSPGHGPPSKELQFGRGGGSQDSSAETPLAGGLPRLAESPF
Outline: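 Inhibition of glucagon-induced cAMP accumulation in CHO cells transfected with human GCGR; IC50 derived, n given where replicated.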

[14] = Plasma concentration in dog at 1 to 10 mg/kg, iv after 30 mins; type: ADME, organism-based, Canis lupus familiaris; set-up: dose 1-10 mg/kg, route intravenous
Canis familiaris [15] = test: Dose normalized AUC in dog at 2 mg/kg, po; type: ADME, organism-based, Canis lupus familiaris; set-up: dose 2 mg/kg, route oral; conditions: in vivo
[16] = Antagonist activity at rhesus monkey GCGR assessed as inhibition of glucagon-induced cAMP accumulation; type: functional, Macaca mulatta
Rhesus monkey = test: Antidiabetic activity in rhesus monkey assessed as inhibition of glucagon-induced blood glucose excursion at 1 to 10 mg/kg, po administered 4 hrs before glucagon challenge measured after 4 hrs; type: functional, organism-based; conditions: Macaca mulatta
Outline: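 Overnight-fasted rhesus monkeys dosed with vehicle or compound 4 h before challenge; glucagon 15 µg/kg im at time zero, plasma glucose monitored every 10 min and expressed as change from time zero per group.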

Glucagon receptor [17] = biological target: Glucagon receptor (Rattus norvegicus, UniProt P30082); test: Antagonist activity at rat GCGR assessed as inhibition of glucagon-induced cAMP accumulation; type: functional
Glucagon receptor (Rattus norvegicus, UniProt P30082), sequence (P30082 whole entry): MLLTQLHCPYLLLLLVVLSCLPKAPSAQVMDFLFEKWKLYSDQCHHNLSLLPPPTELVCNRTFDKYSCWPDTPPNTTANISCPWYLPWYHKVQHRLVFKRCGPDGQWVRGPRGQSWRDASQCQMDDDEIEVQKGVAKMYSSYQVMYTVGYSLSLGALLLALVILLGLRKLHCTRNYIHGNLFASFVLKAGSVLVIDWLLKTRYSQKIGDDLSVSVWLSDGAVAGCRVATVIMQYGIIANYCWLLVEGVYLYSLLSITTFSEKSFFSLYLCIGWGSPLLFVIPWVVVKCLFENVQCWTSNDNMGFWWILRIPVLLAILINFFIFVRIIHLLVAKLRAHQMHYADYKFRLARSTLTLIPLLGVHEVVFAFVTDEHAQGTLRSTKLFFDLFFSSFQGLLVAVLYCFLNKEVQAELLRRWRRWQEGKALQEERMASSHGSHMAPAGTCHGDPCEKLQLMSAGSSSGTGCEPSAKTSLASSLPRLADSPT

[18] = Volume of distribution at steady state in mouse at 1 mg/kg, iv and 2 mg/kg, po; type: ADME, organism-based; conditions: in vivo, read-out: Vdss
Cytochrome P450 2C9 = Cytochrome P450 2C9 (Homo sapiens, UniProt P11712); test: Inhibition of CYP2C9; type: ADME
Cytochrome P450 2C9, sequence (P11712 whole entry): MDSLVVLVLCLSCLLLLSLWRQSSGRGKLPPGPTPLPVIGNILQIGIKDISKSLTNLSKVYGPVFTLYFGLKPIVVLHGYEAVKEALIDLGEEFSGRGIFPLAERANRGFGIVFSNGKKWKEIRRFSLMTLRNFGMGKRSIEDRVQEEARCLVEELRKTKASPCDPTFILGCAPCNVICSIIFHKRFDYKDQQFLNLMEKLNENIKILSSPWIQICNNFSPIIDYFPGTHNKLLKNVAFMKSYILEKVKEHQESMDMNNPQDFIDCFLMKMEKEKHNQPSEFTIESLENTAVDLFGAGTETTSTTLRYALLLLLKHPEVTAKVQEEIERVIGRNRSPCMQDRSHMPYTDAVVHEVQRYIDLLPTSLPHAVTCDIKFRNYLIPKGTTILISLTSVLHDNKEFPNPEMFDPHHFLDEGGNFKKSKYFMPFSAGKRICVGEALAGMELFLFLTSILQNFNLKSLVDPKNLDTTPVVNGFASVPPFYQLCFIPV

[19] = biological target: Pituitary adenylate cyclase-activating polypeptide type I receptor (Homo sapiens, UniProt P41586); test: Antagonist activity at human PACAPR1 expressed in CHO cells assessed as inhibition of glucagon-induced cAMP accumulation; type: functional, cell-based
Pituitary adenylate cyclase-activating polypeptide type I receptor, sequence (P41586 whole entry): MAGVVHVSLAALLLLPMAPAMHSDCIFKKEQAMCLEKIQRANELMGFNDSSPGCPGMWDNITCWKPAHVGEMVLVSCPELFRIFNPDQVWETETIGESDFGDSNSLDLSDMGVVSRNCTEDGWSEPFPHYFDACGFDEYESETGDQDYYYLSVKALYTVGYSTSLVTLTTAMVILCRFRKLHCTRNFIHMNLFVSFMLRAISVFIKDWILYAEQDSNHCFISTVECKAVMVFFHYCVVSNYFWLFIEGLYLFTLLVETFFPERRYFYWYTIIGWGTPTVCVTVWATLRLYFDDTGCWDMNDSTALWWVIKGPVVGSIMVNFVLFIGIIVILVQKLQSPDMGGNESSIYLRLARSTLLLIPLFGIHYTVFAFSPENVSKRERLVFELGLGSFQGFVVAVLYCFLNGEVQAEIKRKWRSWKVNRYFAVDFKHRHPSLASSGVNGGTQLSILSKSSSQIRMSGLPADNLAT

Mus musculus [20] = test: Antidiabetic activity in transgenic mouse expressing human GCGR assessed as inhibition of glucagon-induced blood glucose excursion at 30 mg/kg, po administered 3 hrs before glucagon challenge measured after 48 mins; type: functional, organism-based; set-up: dose 30 mg/kg; outline: as §4
Mus musculus [21] = test: Antihyperglycemic activity in streptozotocin-induced diabetes mouse model assessed as decrease in blood glucose AUC level at 10 mg/kg, po after 4 weeks; type: functional; conditions: 672 h; outline: as §2
[22] = biological target: T2, Nuclear receptor subfamily 1 group I member 2 (Homo sapiens, UniProt O75469); test: Activity at human PXR
T2 sequence (O75469 whole entry): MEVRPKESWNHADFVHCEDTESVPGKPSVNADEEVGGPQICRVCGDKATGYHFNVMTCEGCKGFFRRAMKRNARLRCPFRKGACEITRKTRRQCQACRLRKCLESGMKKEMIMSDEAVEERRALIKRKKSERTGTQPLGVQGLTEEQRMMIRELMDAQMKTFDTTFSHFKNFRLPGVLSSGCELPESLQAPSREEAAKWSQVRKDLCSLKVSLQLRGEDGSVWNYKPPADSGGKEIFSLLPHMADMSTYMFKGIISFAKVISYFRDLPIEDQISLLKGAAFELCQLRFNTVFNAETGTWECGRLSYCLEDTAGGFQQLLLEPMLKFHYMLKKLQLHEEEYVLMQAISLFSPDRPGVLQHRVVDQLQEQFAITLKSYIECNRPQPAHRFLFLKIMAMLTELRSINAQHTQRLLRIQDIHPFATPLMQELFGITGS

Rattus norvegicus = test: Dose normalized AUC in rat at 2 mg/kg, po; type: ADME, organism-based; set-up: dose 2 mg/kg, route oral; conditions: in vivo
[23] = Cmax in mouse at 2 mg/kg, po; type: ADME, organism-based; set-up: dose 2 mg/kg, route oral; conditions: in vivo
[24] = Volume of distribution at steady state in dog at 0.5 mg/kg, iv and 2 mg/kg, po; type: ADME, organism-based, Canis lupus familiaris; conditions: in vivo, read-out: Vdss
[25] = Cmax in rhesus monkey at 2 mg/kg, po; type: ADME, organism-based, Macaca mulatta; set-up: dose 2 mg/kg, route oral; conditions: in vivo
[26] = Volume of distribution at steady state in rhesus monkey at 0.5 mg/kg, iv and 2 mg/kg, po; type: ADME, organism-based, Macaca mulatta; conditions: in vivo, read-out: Vdss
Cytochrome P450 3A4 = Cytochrome P450 3A4 (Homo sapiens, UniProt P08684); test: Inhibition of CYP3A4; type: ADME
Cytochrome P450 3A4, sequence (P08684 whole entry): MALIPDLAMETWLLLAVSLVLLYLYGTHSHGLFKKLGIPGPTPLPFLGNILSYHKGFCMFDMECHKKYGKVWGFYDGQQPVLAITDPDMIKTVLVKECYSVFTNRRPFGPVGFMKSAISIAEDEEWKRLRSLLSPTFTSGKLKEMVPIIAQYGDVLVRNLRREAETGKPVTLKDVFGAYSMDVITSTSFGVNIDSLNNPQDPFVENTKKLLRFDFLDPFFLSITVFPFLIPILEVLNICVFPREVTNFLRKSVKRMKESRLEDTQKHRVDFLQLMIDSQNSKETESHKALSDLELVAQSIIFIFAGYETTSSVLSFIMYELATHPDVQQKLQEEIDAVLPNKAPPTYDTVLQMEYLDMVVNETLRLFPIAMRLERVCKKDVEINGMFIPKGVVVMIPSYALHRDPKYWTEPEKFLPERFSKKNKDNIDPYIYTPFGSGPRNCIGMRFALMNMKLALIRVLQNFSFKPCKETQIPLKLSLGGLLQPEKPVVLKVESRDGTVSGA

Oryctolagus cuniculus = organism: Oryctolagus cuniculus; test: Binding affinity to DLZ-sensitive rabbit calcium channel up to 10 uM
Mus musculus [27] = test: In vivo occupancy of human GCGR transfected in mouse at 10 mg/kg, po after 1 hr; type: functional; outline: as §1
Glucagon receptor [28] = biological target: T1, Glucagon receptor; test: Displacement of [125I]glucagon from human GCGR expressed in CHO cells; type: cell-based
Outline: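 Binding inhibition of 125I-glucagon to human GCGR expressed in CHO cell membranes; IC50 reported, n given where replicated.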

Cytochrome P450 2D6 = Cytochrome P450 2D6 (Homo sapiens, UniProt P10635); test: Inhibition of CYP2D6; type: ADME
Cytochrome P450 2D6, sequence (P10635 whole entry): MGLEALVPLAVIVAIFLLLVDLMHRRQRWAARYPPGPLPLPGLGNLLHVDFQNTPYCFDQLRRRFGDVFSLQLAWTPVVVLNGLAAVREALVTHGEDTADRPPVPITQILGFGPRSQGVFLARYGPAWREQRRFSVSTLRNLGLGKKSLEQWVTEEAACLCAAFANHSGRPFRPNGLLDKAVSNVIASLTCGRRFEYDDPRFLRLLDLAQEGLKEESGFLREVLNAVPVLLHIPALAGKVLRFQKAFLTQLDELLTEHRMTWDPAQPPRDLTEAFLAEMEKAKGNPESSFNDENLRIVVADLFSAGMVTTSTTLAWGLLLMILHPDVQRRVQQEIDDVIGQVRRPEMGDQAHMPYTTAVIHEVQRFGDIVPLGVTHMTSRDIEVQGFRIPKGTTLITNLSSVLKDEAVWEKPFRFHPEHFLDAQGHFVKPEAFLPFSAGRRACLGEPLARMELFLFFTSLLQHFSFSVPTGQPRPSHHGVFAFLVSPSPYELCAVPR

[29] = biological target: Glucagon-like peptide 1 receptor (Homo sapiens, UniProt P43220); test: Antagonist activity at human GLP1R expressed in CHO cells assessed as inhibition of glucagon-induced cAMP accumulation; type: functional, cell-based
Glucagon-like peptide 1 receptor, sequence (P43220 whole entry): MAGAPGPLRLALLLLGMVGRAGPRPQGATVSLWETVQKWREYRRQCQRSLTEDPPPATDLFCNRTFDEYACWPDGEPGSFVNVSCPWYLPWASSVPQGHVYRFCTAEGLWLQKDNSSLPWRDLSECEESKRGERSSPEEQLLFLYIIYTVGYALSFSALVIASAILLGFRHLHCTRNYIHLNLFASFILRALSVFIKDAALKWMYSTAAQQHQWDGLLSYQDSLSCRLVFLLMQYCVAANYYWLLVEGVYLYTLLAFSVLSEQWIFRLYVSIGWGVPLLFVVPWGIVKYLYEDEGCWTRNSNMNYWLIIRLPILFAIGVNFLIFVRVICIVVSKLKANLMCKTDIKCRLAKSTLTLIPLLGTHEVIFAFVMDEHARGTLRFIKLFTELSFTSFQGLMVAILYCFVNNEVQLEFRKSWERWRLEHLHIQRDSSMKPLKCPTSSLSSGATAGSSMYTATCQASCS

Mus musculus [30] = test: In vivo occupancy of human GCGR transfected in mouse at 10 mg/kg after 1 hr; type: functional; outline: as §1

O=C(O)CCNC(=O)c1ccc(Cn2nc(-c3cc(Cl)cc(Cl)c3)cc2-c2ccc(OC(F)(F)F)cc2)cc1
half-life [1]: 2.3 h | clearance [2]: 0.366 L/h/kg | Activity (Mus musculus [3]): 60% | Activity (Canis familiaris [4]): Non-toxic | inhibition in vivo at 30 mg/kg (Mus musculus [5]): 37% | concentration at 4 h [6]: 0.13 µM | Cmax [7]: 1.6 µM | concentration at 4 h [8]: 0.6 µM | inhibition (Mus musculus [9]): Active | IC50 (Glucagon receptor [10]): 2 µM | clearance [11]: 0.096 L/h/kg | AUC (Mus musculus [12]): 0.73 µM·kg·h/mg | IC50 (Glucagon receptor [13]): 0.11 µM | concentration at 0.5 h [14]: 96 µM | AUC (Canis familiaris [15]): 27 µM·kg·h/mg | IC50 [16]: 0.14 µM | inhibition (Rhesus monkey): Active | IC50 (Glucagon receptor [17]): 2.6 µM | Vd [18]: 1.1 L/kg | IC50 (Cytochrome P450 2C9): 5.8 µM | IC50 [19]: > 7 µM | inhibition (Mus musculus [20]): Active | inhibition in vivo at 10 mg/kg (Mus musculus [21]): 27% | EC50 [22]: > 25 µM | AUC (Rattus norvegicus): 11 µM·kg·h/mg | Cmax [23]: 0.23 µM | Vd [24]: 0.14 L/kg | Cmax [25]: 4.2 µM | Vd [26]: 0.55 L/kg | IC50 (Cytochrome P450 3A4): 39 µM | Activity (Oryctolagus cuniculus): inactive | Activity (Mus musculus [27]): 51% | IC50 (Glucagon receptor [28]): 0.084 µM | IC50 (Cytochrome P450 2D6): > 100 µM | IC50 [29]: > 10 µM | Activity (Mus musculus [30]): 64%
